In ChEMBL document CHEMBL4680086, “Antiangiogenic Effect of (±)-Haloperidol Metabolite II Valproate Ester [(±)-MRJF22] in Human Microvascular Retinal Endothelial Cells” (J Med Chem, 2016):
Active and inactive are the calls of the source. No cut-off for these calls is given here.

What was measured:
HREC [1] = assay: Suppression of VEGF-A-induced angiogenesis in HREC assessed as reduction of the ramification number at 5 uM incubated for 24 hrs by Matrigel based tube formation assay; assay type: functional; settings: Homo sapiens
How it was run: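 HRECs plated on Matrigel in the presence of VEGF-A. Emerging branch points (ramification number) from tube formation were quantified by phase-contrast imaging.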

HREC [2] = assay: Suppression of VEGF-A-induced cell migration in HREC assessed as effect on crossing cells count at 2 uM incubated for 24 to 72 hrs by wound healing assay; assay type: functional; settings: Homo sapiens, time 24-72 hrs
HREC [3] = assay: Effect on cell migration of in HREC at 2 uM incubated for 24 to 72 hrs by wound healing assay; assay type: functional; settings: Homo sapiens, time 24-72 hrs
[4] = Cytotoxicity in HREC assessed as reduction in cell viability incubated for 96 hrs by MTT assay; assay type: functional; settings: Homo sapiens
How it was run: (§1)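 HREC were exposed to the test agent for 24, 48, 72 or 96 h. Viability was measured by MTT, and IC50 values were derived for each time point.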

[5] = Cytotoxicity in HREC assessed as reduction in cell viability incubated for 24 hrs by MTT assay; assay type: functional; settings: Homo sapiens
How it was run: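 HREC viability measured by MTT test after compound exposure for 24, 48, 72 or 96 h, with concentrations up to 200 μM.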

[6] = Displacement of [3H]-DTG from sigma2 receptor in guinea pig brain membranes by scintillation counting; assay type: cell membranes, Cavia porcellus, Cell membrane
HREC [7] = assay: Suppression of VEGF-A-induced cell migration in HREC assessed as crossing cells count at 5 uM incubated for 24 hrs by wound healing assay (reference value: 63%); assay type: functional; settings: Homo sapiens
HREC [8] = assay: Cytotoxicity in HREC assessed as reduction in cell counts at 5 uM incubated for 72 hrs under basal conditions by Trypan blue dye exclusion assay; assay type: functional; settings: Homo sapiens
How it was run: (§2)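 HRECs grown in medium with 1% FBS under basal conditions, no VEGF-A. Exposure 24 or 72 h. Read-out is the count of live cells excluding dye in a Trypan blue exclusion test.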

[9] = Cytotoxicity in HREC assessed as reduction in cell viability incubated for 72 hrs by MTT assay; assay type: functional; settings: Homo sapiens; how it was run: as §1
[10] = Cytotoxicity in HREC assessed as reduction in cell viability incubated for 48 hrs by MTT assay; assay type: functional; settings: Homo sapiens; how it was run: as §1
[11] = target: Sigma non-opioid intracellular receptor 1 (Cavia porcellus, UniProt Q60492); assay: Displacement of [3H]-pentazocine from sigma1 receptor in guinea pig brain membranes by scintillation counting; assay type: cell membranes, Cell membrane
Sigma non-opioid intracellular receptor 1, sequence (Q60492 whole entry): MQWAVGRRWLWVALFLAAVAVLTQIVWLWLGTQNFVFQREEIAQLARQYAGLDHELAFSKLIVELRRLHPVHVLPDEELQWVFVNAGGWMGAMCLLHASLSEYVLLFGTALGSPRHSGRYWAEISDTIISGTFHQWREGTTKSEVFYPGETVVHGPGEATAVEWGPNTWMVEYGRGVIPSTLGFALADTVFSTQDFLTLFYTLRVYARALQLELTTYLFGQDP

HREC [12] = assay: Cytotoxicity in HREC assessed as reduction in cell counts at 5 uM incubated for 24 hrs under basal conditions by Trypan blue dye exclusion assay; assay type: functional; settings: Homo sapiens; how it was run: as §2
HREC [13] = assay: Effect on cell migration of in HREC at 5 uM incubated for 24 to 72 hrs by wound healing assay; assay type: functional; settings: Homo sapiens, time 24-72 hrs
How it was run: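 A scratch wound was made in a confluent HREC monolayer, which was then kept in 1% FBS medium, either basal or with VEGF-A 80 ng/mL. (+)-Pentazocine (1 or 2 μM) was added where indicated. Wound-edge cell advancement was scored as a percentage at 24 and 72 h after the scratch.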

HREC [14] = assay: Suppression of VEGF-A-induced cell migration in HREC assessed as crossing cells count at 5 uM incubated for 72 hrs by wound healing assay (reference value: 26%); assay type: functional; settings: Homo sapiens

O=C(CCCN1CCC(O)(c2ccc(Cl)cc2)CC1)c1ccc(F)cc1 [HALOPERIDOL]
Activity (HREC [1]): inactive | Activity (HREC [2]): inactive | Activity (HREC [3]): inactive | IC50 ([4]; read-out: IC50): 0.00228 mM | IC50 ([4]; read-out: pIC50 (converted)): 0.00229 mM

CCCC(CCC)C(=O)O [VALPROIC ACID]
IC50 ([5]; read-out: IC50): 1.22 mM | IC50 ([5]; read-out: pIC50 (converted)): 1.22 mM | Ki [6]: > 0.01 mM | Activity (HREC [7]): inactive | Activity (HREC [8]): inactive | IC50 ([9]; read-out: IC50): 1.39 mM | IC50 ([9]; read-out: pIC50 (converted)): 1.39 mM | IC50 ([10]; read-out: IC50): 1.45 mM | IC50 ([10]; read-out: pIC50 (converted)): 1.45 mM | Ki [11]: > 0.01 mM | Activity (HREC [12]): inactive | Activity (HREC [13]): inactive | IC50 ([4]; read-out: IC50): 1.48 mM | IC50 ([4]; read-out: pIC50 (converted)): 1.48 mM | Activity (HREC [14]): inactive
